Molecules are shown by their SMILES. pEC50, pIC50: −log10 of the molar value. Calls of active or inactive are those of the source. The rule behind the calls is not given here.

In one data set the target is T1, PXR (NR1I2) (Homo sapiens, UniProt O75469).
T1 sequence (O75469 whole entry): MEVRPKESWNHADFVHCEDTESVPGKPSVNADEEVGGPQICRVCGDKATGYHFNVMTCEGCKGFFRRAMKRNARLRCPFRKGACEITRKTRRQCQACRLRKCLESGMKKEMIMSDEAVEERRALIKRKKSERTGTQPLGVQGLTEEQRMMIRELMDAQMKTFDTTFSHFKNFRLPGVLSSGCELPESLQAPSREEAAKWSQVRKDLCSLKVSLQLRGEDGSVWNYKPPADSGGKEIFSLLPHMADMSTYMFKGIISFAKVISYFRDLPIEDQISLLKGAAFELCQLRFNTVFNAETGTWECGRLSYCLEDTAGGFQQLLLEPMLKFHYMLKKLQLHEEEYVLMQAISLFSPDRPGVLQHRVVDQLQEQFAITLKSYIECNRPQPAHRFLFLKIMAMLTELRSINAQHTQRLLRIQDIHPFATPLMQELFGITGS
As to the kind of experiment: Transactivation of PXR in human HepG2 cells relative to rifampicin. The settings on record: read-out: %max. The format is ADME, cell-based.

For data set [1], the target named is T2, Oxysterols receptor LXR-beta (Homo sapiens, UniProt P55055).
T2 sequence (P55055 whole entry): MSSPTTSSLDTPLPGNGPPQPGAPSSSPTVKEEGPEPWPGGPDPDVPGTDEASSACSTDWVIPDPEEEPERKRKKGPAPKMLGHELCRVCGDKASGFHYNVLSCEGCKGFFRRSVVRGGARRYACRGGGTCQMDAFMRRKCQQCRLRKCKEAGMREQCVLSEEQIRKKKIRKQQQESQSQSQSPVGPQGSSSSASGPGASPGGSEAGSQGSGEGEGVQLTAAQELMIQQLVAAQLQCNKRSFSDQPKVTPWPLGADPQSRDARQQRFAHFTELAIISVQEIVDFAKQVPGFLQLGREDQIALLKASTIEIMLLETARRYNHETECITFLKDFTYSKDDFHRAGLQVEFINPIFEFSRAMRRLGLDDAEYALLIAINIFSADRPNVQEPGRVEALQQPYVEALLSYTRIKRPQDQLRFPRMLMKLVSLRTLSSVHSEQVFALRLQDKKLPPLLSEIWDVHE
Put plainly: Agonist activity at LXRbeta (unknown origin) expressed in African green monkey CV1 cells. In kind it is cell-based.

The nature of data set [2]: Permeability in human Caco2 cells. The format is ADME, cell-based. To be noted: Caco-2, read-out: permeability. Summed up:
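Caco-2 monolayer permeability, reported as permeation coefficient in nm/s; an efflux ratio was also determined.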

Data set [3] can be described thus: Protein binding in mouse plasma assessed as unbound fraction. The format is ADME, cell-free.
In data set [4] the target is T3, Nuclear receptor ROR-alpha (Homo sapiens) (UniProt P35398).
T3 sequence (whole entry): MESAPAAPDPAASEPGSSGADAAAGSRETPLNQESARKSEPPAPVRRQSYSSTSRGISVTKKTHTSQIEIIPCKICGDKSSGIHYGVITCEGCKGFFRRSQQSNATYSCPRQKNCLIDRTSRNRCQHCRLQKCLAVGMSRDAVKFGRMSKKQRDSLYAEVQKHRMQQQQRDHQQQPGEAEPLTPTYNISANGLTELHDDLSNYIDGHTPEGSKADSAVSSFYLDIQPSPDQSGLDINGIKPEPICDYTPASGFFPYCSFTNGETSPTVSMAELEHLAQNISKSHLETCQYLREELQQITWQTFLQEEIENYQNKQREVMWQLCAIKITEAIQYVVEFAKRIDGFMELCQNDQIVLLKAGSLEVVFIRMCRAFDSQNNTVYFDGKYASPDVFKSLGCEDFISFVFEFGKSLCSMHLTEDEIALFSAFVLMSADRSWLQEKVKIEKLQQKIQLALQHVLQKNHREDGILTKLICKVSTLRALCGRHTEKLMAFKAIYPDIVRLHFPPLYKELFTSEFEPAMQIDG
Put plainly: Agonist activity at GAL4-fused RORalpha LBD (272 to 556 residues) (unknown origin) expressed in human Jurkat cells measured after 18 hrs by native IL17 promoter driven steady-glo luciferase assay. In kind it is cell-based.

In data set [5] the target is T4, Nuclear receptor ROR-beta (Homo sapiens) (UniProt Q92753).
T4 sequence (whole entry): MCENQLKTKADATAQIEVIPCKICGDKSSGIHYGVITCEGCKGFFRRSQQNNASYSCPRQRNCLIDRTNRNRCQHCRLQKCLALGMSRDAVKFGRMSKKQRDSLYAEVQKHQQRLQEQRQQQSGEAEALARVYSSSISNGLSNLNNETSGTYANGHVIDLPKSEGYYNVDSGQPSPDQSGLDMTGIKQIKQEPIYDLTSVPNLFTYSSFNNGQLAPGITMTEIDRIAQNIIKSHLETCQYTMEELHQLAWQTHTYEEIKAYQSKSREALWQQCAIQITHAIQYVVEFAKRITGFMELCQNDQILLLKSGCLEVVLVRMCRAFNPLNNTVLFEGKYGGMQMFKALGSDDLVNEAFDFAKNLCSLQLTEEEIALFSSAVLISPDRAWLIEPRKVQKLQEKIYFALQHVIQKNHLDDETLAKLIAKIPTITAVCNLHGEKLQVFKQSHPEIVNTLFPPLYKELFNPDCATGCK
Put plainly: Agonist activity at GAL4-fused RORbeta LBD (200 to 559 residues) (unknown origin) expressed in human Jurkat cells measured after 18 hrs by native IL17 promoter driven steady-glo luciferase assay. In kind it is cell-based.

In another data set the target is Cytochrome P450 2C9 (Homo sapiens, UniProt P11712). As to the kind of experiment: Inhibition of CYP2C9 (unknown origin). The format is ADME.
Sequence of Cytochrome P450 2C9 (P11712 whole entry): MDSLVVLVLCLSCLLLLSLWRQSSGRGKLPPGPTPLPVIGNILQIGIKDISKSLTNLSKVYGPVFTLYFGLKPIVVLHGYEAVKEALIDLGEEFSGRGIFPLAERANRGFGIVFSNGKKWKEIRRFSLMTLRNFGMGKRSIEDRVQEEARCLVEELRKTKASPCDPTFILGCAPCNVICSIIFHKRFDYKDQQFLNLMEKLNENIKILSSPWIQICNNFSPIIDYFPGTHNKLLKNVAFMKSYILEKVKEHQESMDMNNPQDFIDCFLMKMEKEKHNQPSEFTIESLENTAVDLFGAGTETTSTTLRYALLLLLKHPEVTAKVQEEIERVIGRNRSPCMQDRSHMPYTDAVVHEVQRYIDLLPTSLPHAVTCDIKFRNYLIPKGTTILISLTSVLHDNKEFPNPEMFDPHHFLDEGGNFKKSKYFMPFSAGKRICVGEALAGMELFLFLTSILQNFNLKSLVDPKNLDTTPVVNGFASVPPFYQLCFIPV
The next data set addresses Cytochrome P450 2C19 (Homo sapiens, UniProt P33261). Put plainly: Inhibition of CYP2C19 (unknown origin). In kind it is ADME.
A short description of data set [6]: Half life in mouse liver microsomes. In kind it is ADME, Microsome.
Data set [7] is described as follows: Half life in Balb/c mouse at 2 mg/kg, iv. The settings on record: in vivo. In kind it is ADME, organism-based. Summed up: (§1)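 Balb/c mice given a single intravenous dose of 2 mg/kg or an oral dose of 10 mg/kg. Plasma exposure was followed to derive Cmax, Tmax, AUC, t1/2, clearance, Vss and oral bioavailability (F).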
A short description of data set [8]: Volume of distribution at steady state in Balb/c mouse at 2 mg/kg, iv. In kind it is ADME, organism-based. To be noted: in vivo, read-out: Vdss. Summed up:
as §1

Data set [9] can be described thus: Cmax in Balb/c mouse at 10 mg/kg, po. The format is ADME, organism-based. On the set-up: dose 10 mg/kg, route oral. To be noted: in vivo. Summed up: as §1
Data set [10] is described as follows: AUC in Balb/c mouse at 10 mg/kg, po. To be noted: in vivo. In kind it is ADME, organism-based. An outline of the steps: as §1
Data set [11] relates to Mus musculus. As to the kind of experiment: Inhibition of IL2/IL23-induced IL17F production in C57BL/6 mouse at 5 mg/kg, po bid treated 30 mins prior to 24 hrs IL2 challenge followed by IL2/IL23 addition at 0,7 and 23 hrs measured after 7 hrs post last IL2/IL23 challenge relative to control. In kind it is functional. To be noted: C57BL/6, po. An outline of the steps: (§2)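 Naive mice were challenged three times with IL-2 plus IL-23 (first at 0 and 7 h) and dosed orally bid at 5, 15 or 50 mg/kg. Serum cytokines were measured 7 h after the final IL-2/IL-23 administration. An anti-IL-23 antibody served as positive control.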

Data set [12] relates to Mus musculus. Put plainly: Inhibition of IL2/IL23-induced IL17F production in po bid dosed C57BL/6 mouse treated 30 mins prior to 24 hrs IL2 challenge followed by IL2/IL23 addition at 0,7 and 23 hrs measured after 7 hrs post last IL2/IL23 challenge. The format is functional, organism-based. An outline of the steps:
as §2

Data set [13] in a line: Inhibition of CYP1B2 (unknown origin). In kind it is ADME, Homo sapiens.

Sequence of Cytochrome P450 2C19 (P33261 whole entry): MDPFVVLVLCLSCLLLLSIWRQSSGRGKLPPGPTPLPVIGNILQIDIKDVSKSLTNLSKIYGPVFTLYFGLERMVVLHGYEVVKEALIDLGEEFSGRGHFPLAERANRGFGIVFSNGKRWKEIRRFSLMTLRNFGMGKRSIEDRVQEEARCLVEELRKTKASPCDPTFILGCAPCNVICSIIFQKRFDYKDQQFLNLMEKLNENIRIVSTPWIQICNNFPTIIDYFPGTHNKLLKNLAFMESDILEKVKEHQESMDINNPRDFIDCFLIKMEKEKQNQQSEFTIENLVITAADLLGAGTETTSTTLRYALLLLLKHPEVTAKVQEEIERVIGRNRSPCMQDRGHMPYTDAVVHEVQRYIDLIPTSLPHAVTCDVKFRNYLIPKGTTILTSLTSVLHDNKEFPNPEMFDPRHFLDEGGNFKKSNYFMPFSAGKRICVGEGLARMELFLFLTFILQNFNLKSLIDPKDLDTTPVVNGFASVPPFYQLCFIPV

Usually pEC50 stands for −log10 of the EC50, conventionally taken in molar units. In general, fraction unbound refers to the share of the substance not bound to proteins or other matrix. Broadly, the pIC50 is −log10 of the IC50, conventionally taken in molar units. Usually half-life stands for how long it takes for the measured level to halve. What is called Cmax is the peak of the concentration-time curve. A word on the AUC: it is the area under the concentration-time curve, a measure of exposure. A word on the inhibition in vivo: it is the change of the read-out against control, counted positive when it falls. As to `O=C(O)[C@H]1CC[C@H](C(=O)N2CC[C@](c3ccc(C(F)(C(F)(F)F)C(F)(F)F)cc3)(S(=O)(=O)c3ccc(F)cc3)C2)CC1`, the Emax on PXR (NR1I2) was 18%. The same molecule gave a pEC50 in data set [1] below 5.12. In [2], the Papp worked out at 12 ×10⁻⁶ cm/s. Besides, the fraction unbound in data set [3] is 0.105. Besides, the result in [4] and in data set [5] was inactive. Moreover, the negative-log IC50 (pIC50) (at Cytochrome P450 2C9; against Cytochrome P450 2C19; in data set [13]) was below 4.70 throughout. Moreover, the half-life in data set [6] is above 2 h; in data set [7] it was 7.2 h. Moreover, the Vd in [8] was 3.4 L/kg. This molecule also gave a Cmax in data set [9] of 6.6 µM. Further, in [10], the AUC was determined as 36.6 µM·h. Besides, the inhibition in vivo at 5 mg/kg in the data set on Mus musculus [11] amounted to 47%. Besides, the inhibition entry in the data set on Mus musculus [12] was “Dose-dependent effect”.

The values are drawn from ChEMBL document CHEMBL4339200, “Structure-based Discovery of Phenyl (3-Phenylpyrrolidin-3-yl)sulfones as Selective, Orally Active RORγt Inverse Agonists” (ACS Med Chem Lett, 2019).
